Assay results taken from PMC3625458 (Journal of medicinal chemistry, 2013).
Entries after “also recorded” stand apart in the source; their conditions may differ.

How the values were obtained:
[1] = target: CDPK1 G128A (Toxoplasma gondii, UniProt Q9BJF5, G128A); assay: CDPK1 G128A mutant kinase assay, syntide-2 peptide ELISA; format: biochemical
[2] = target: human calmodulin dependent kinase II alpha (αCaMKII) (Homo sapiens, UniProt Q9UQM7); assay: CaM Kinase II Assay CycLex kit; format: biochemical
How it was run: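 Human αCaMKII activity measured with a commercial CaM kinase II assay kit following the maker's recommendations. Test compound in serial dilutions; all samples run in triplicate. Data normalized and log-transformed, then fit by non-linear regression to a sigmoidal dose-response curve with variable slope to obtain IC50.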

[3] = In vitro microsome stability assay; format: in vitro ADME; conditions: rat, liver microsomes
[4] = target: CDPK1 G128S (Toxoplasma gondii, UniProt Q9BJF5, G128S); assay: CDPK1 G128S mutant kinase assay, syntide-2 peptide ELISA; format: biochemical
[5] = target: CDPK1 G128M (Toxoplasma gondii, UniProt Q9BJF5, G128M); assay: CDPK1 G128M mutant kinase assay, syntide-2 peptide ELISA; format: biochemical
[6] = target: CDPK1 G128T (Toxoplasma gondii, UniProt Q9BJF5, G128T); assay: CDPK1 G128T mutant kinase assay, syntide-2 peptide ELISA; format: biochemical
[7] = test system: T. gondii type II Pru-LUC strain; assay: Murine infection model of toxoplasmosis; format: in vivo, mouse; conditions: 30 days post-infection, 5 mg/kg daily i.p. for 10 days
[8] = test system: T. gondii highly virulent RH strain; conditions: cited from earlier work
[9] = test system: T. gondii 2F clone of the type I RH strain in HFF cells; assay: Inhibition of parasite growth in vitro in HFF monolayers; format: cell-based, Toxoplasma gondii

## Cc1cccc(Cc2nn(C(C)(C)C)c3ncnc(N)c23)c1 [Compound 1, 3-methyl-benzyl pyrazolo [3,4-d] pyrimidine]
[1]
  IC50: 13.7 ± 7.1 nM
[1]; Gly to Ala
  shift in potency vs Gly gatekeeper: 3-5 fold
[2]
  IC50: > 10000 nM
[2]; Phe gatekeeper
  sensitivity of human CamKIIα: completely resistant
[3]
  microsome stability: extremely unstable; also recorded: poor microsome stability
[4]
  IC50: 22.9 ± 7.5 nM
[4]; Gly to Ser
  shift in potency vs Gly gatekeeper: 3-5 fold
[5]
  IC50: > 10000 nM
[5]; Gly to Met
  sensitivity of Met gatekeeper TgCDPK1: completely insensitive
[6]
  IC50: 222 ± 43.7 nM
[6]; Gly to Thr, relative to Ala or Ser
  additional decrease in inhibition: 10 fold

## CC(C)(C)n1nc(Cc2cccc(Cl)c2)c2c(N)ncnc21 [Compound 3, 3-chloro-benzyl pyrazolo [3,4-d] pyrimidine]
[7]
  brain tissue cyst burden in surviving mice: considerable variation in the reduction of cyst numbers

## CC(C)(C)n1nc(Cc2cccc(Br)c2)c2c(N)ncnc21 [Compound 4, 3-bromo-benzyl pyrazolo [3,4-d] pyrimidine]
[3]
  microsomal CLint: > 350 µL/min/mg

## CC(C)(C)n1nc(Cc2cccc3ccccc23)c2c(N)ncnc21 [Compound 6, 1-napthylmethyl-PP]
[8]; 10-fold higher doses, i.p. inoculation
  parasite burdens: modest reduction in parasite burdens
[8]; oral administration, RH strain
  protection against lethal challenge: failed to protect

## CC(C)(C)n1nc(Cc2cc(Cl)ccc2F)c2c(N)ncnc21 [Compound 10]
[3]
  microsomal CLint: 250 µL/min/mg

## CC(C)n1nc(Cc2cccc(Cl)c2Cl)c2c(N)ncnc21 [Compound 11]
[7]
  brain tissue cyst burden in surviving mice: considerable variation in the reduction of cyst numbers
[3]
  microsomal CLint: 190 µL/min/mg

## CC(C)(C)n1nc(Cc2cccc(Cl)c2F)c2c(N)ncnc21 [Compound 18]
[3]
  microsomal CLint: > 350 µL/min/mg

## CC(C)(C)n1nc(Cc2ccc(F)c(Cl)c2)c2c(N)ncnc21 [Compound 20]
[3]
  microsomal CLint: > 350 µL/min/mg

## CC(C)n1nc(Cc2cc(F)cc(Cl)c2)c2c(N)ncnc21 [Compound 21]
[3]
  microsomal CLint: > 350 µL/min/mg

## CC(C)(C)n1nc(Cc2cc(F)cc(F)c2)c2c(N)ncnc21 [Compound 24]
[7]; 5 mg/kg
  brain tissue cyst burden in surviving mice: much more potent and uniform protection; also recorded: most effective in reducing the chronic burden of CNS infection

## CC(C)n1nc(C(O)c2cccc(Cl)c2Cl)c2c(N)ncnc21 (centres unmarked) [Compound 25]
[9]
  activity against T. gondii: inactive
[3]
  microsomal CLint: 68 µL/min/mg

## CC(C)n1nc(C(F)c2cccc(Cl)c2Cl)c2c(N)ncnc21 (centres unmarked) [Compound 26]
[3]
  microsomal CLint: 107 µL/min/mg

## CCc1nc(N)nc(N)c1-c1ccc(Cl)cc1 [pyrimethamine, reference compound]
[9]; 4 h vs 24 h treatment, growth to 72 h
  treatment time required to demonstrate potent inhibition of growth: at least 24 h
